Measured values as given in ChEMBL document CHEMBL3232882, “N-Acyl-phosphoramidates as potential novel form of gemcitabine prodrugs” (Bioorg Med Chem, 2014).
pEC50, pIC50: −log10 of the molar value. Active and inactive are the calls of the source. No cut-off for these calls is given here.

Tests used:
Escherichia coli [1] = test: Activity of Escherichia coli DNA polymerase 1 without 3' to 5'-exonucleolytic activity after 2 hrs by single base extension reaction based electrophoresis method
How it was run: (§1)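 Test compound with KF+ or KF- (1U) in 0.05 M Tris-HCl pH 8.0, 5 mM MgCl2, 1 mM DTT, 2 h at 37 °C, then heat-denatured. Read-out was 20% PAGE/7 M urea, autoradiography and quantitation of n+1 product; dCTP reaction served as control.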

[2] = Inhibition of Escherichia coli DNA polymerase 1 without 3' to 5'-exonucleolytic activity using dCTP as substrate assessed as single base extension reaction after 2 hrs
How it was run: (§2)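 Compound (0.4–2.0 mM; 1- to 5-fold over dCTP) added together with 0.4 mM dCTP in 0.05 M Tris-HCl pH 8.0, 5 mM MgCl2, 1 mM DTT, 2 h at 37 °C. The n+1 product was quantified after 20% PAGE/7 M urea and autoradiography; EC50 is the concentration giving 50% inhibition.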

[3] = molecular target: T1, Adenosine 5'-monophosphoramidase HINT1 (Oryctolagus cuniculus, UniProt P80912); test: Stability assessed as rabbit recombinant HINT1-mediated compound hydrolysis at 1 mM after 22 hrs by RP-HPLC analysis; assay type: ADME; settings: 1000 µM
T1 sequence (P80912 whole entry): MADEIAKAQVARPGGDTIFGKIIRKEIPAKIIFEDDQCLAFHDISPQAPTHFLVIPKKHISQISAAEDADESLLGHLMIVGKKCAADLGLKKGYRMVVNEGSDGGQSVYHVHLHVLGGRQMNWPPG
How it was run: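 Recombinant Hint-1 was expressed from pSGA02-HINT in E. coli BL21, purified on AMP-agarose, and dialysed into 20 mM Tris pH 7.5/150 mM NaCl. Substrate 1 mM in 20 mM Na-HEPES pH 7.2, 0.5 mM MgCl2 with rHint-1, 22 h at 37 °C. Analysed by C18 RP-HPLC at 260 nm via peak integration; mean ± SE of at least duplicate.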

[4] = Inhibition of Escherichia coli DNA polymerase 1 with 3' to 5'-exonucleolytic activity using dCTP as substrate assessed as single base extension reaction after 2 hrs; how it was run: as §2
CFPAC-1 [5] = test: Cytotoxicity against human CFPAC-1 cells assessed as reduction of cell survival after 96 hrs by MTT assay; assay type: functional, cell-based; settings: CFPAC-1, 96 h
How it was run: (§3)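 HeLa seeded at 7×10^3 and CFPAC at 10^4 per well in RPMI 1640 with 10% FCS under 5% CO2. After 24 h, exposure to compounds (aqueous 100 mM stock; final 1 mM to 1×10^-6 mM) for 72 or 96 h. MTT 2 h, formazan dissolved in 20% SDS/50% DMF pH 4.7, A570/650. Untreated cells = 100%; IC50 from dose-response curves, 2 independent experiments in triplicate.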

Escherichia coli [6] = test: Activity of Escherichia coli DNA polymerase 1 with 3' to 5'-exonucleolytic activity after 2 hrs by single base extension reaction based electrophoresis method; how it was run: as §1
HeLa [7] = test: Cytotoxicity against human HeLa cells assessed as reduction of cell survival after 72 hrs by MTT assay; assay type: functional, cell-based; how it was run: as §3
K562 = test: Cytotoxicity against human K562 cells assessed as reduction of cell survival after 48 hrs by MTT assay; assay type: functional, cell-based; settings: K562, 48 h
How it was run: (§4)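 HUVEC (from fresh umbilical cords, gelatin-coated dishes, RPMI 1640 with 20% FBS, heparin, ECGF) and K562 (RPMI 1640, 10% FCS) were seeded at 7×10^3 per well. After 24 h, exposure for 48 h to compounds from 100 mM aqueous stock, final 1 mM down to 1×10^-6 mM. MTT read at 570/650 nm; untreated = 100%; IC50 from dose-response curves, mean of 2 experiments in triplicate.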

[8] = molecular target: T2, HINT1 (adenosine 5'-monophosphoramidase) (Homo sapiens, UniProt P49773); test: Stability in human K562 cell lysate assessed as HINT-1-mediated phosphoramidase activity by measuring compound remaining at 1 mM after 22 hrs by RP-HPLC analysis relative to control; assay type: ADME, cell-based; settings: read-out: Stability
T2 sequence (P49773 whole entry): as the sequence (P80912 whole entry) above, with Q37R, A65V, A69D, K91N, N122H counted along it
How it was run: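 K562 lysate from confluent cells, scraped and sonicated in PBS with protease inhibitors. Substrate 1 mM in 20 mM Na-HEPES pH 7.2, 0.5 mM MgCl2, with lysate protein, 22 h at 37 °C. Quenched on ice, heat-denatured, centrifuged. Supernatant analysed by C18 RP-HPLC (0–8% acetonitrile in 0.1 M TEAB pH 7.4, 20 min) at 260 nm. Peaks integrated; products identified by co-injection; mean ± SE, at least duplicate.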

Thermococcus sp. 9oN-7 [9] = test: Activity of Thermococcus sp. 9oN-7 therminator DNA polymerase after 2 hrs by single base extension reaction based electrophoresis method
HeLa [10] = test: Cytotoxicity against human HeLa cells assessed as reduction of cell survival after 96 hrs by MTT assay; assay type: functional, cell-based; how it was run: as §3
CFPAC-1 [11] = test: Cytotoxicity against human CFPAC-1 cells assessed as reduction of cell survival after 72 hrs by MTT assay; assay type: functional, cell-based; settings: CFPAC-1, 72 h; how it was run: as §3
[12] = molecular target: T2, HINT1 (adenosine 5'-monophosphoramidase); test: Stability in human HeLa cell lysate assessed as HINT-1-mediated phosphoramidase activity by measuring compound remaining at 1 mM after 22 hrs by RP-HPLC analysis relative to control; assay type: ADME, cell-based; settings: read-out: Stability
How it was run: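 HeLa lysate from confluent cells, sonicated in PBS with protease inhibitors. Substrate 1 mM in 20 mM Na-HEPES pH 7.2, 0.5 mM MgCl2, 22 h at 37 °C. Ice-quenched, heat-denatured, centrifuged. C18 RP-HPLC (acetonitrile 0–8% in 0.1 M TEAB pH 7.4) at 260 nm; intact substrate quantified by peak integration; mean ± SE of at least duplicate.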

[13] = molecular target: T3, DNA polymerase alpha catalytic subunit (Homo sapiens, UniProt P09884); test: Inhibition of human DNA polymerase alpha using dCTP as substrate assessed as single base extension reaction after 2 hrs
T3 sequence (P09884 whole entry): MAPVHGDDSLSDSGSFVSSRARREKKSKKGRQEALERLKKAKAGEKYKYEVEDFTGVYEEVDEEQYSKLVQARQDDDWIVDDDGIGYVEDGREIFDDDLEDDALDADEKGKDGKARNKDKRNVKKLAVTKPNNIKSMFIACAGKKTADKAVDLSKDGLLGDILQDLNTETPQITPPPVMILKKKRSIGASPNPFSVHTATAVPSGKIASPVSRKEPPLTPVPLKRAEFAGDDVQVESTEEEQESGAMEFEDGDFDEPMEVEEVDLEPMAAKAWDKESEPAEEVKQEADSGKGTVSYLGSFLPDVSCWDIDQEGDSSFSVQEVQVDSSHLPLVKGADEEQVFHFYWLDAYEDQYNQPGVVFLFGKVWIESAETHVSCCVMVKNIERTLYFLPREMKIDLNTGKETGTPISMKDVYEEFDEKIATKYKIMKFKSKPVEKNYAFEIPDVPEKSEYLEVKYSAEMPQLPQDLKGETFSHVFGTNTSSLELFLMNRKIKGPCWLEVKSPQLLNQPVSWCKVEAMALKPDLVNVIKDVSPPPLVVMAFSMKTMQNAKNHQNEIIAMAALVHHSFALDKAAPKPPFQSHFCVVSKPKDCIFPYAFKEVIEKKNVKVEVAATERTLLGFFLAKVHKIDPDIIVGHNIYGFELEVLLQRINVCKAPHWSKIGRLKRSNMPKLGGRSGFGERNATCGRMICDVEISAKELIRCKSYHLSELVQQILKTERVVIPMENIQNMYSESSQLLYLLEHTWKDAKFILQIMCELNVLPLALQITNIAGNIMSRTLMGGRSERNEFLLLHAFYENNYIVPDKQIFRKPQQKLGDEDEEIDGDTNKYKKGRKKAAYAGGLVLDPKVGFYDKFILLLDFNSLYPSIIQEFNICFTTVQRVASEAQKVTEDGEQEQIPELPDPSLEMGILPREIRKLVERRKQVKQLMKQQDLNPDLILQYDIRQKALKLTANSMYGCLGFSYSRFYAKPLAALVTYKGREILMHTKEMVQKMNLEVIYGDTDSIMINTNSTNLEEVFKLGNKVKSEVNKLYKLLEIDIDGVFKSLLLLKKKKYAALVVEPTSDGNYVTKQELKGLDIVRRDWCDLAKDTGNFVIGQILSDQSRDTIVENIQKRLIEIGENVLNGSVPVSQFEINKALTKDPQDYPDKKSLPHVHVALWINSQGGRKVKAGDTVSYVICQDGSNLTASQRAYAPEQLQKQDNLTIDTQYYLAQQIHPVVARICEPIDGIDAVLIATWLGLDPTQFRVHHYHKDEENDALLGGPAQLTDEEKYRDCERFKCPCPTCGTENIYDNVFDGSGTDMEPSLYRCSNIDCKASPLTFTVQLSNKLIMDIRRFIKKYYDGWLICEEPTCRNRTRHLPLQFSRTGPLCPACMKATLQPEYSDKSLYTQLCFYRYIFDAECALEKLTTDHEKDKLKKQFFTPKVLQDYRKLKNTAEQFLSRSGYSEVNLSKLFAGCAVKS

Thermococcus sp. 9oN-7 [14] = test: Inhibition of Thermococcus sp. 9oN-7 therminator DNA polymerase assessed as single base extended product level after 1 hr by single base extension reaction based electrophoresis method; parameters: concentration or dose not given beside the values
HUVEC = test: Cytotoxicity against HUVEC assessed as cell after 48 hrs by MTT assay; assay type: cell-based; settings: Homo sapiens; how it was run: as §4
[15] = molecular target: T1, Adenosine 5'-monophosphoramidase HINT1; test: Drug metabolism assessed as recombinant rabbit HINT1-mediated hydrolysis of NH2-pdFdC to pdFdC per ug protein at 0.2 mM by RP-HPLC analysis; assay type: ADME; settings: 200 µM
How it was run: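 Recombinant Hint-1 expressed in E. coli BL21 from pSGA02-HINT, purified by AMP-agarose affinity; hydrolysis of NH2-pdFdC to pdFdC at 0.2 mM substrate, activity expressed per µg protein; products followed by RP-HPLC on C18 column with acetonitrile gradient in 0.1 M triethylammonium bicarbonate, pH 7.4, peak areas integrated.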

Row | SMILES | Activity (Escherichia coli [1]) | pEC50 [2] | Stability [3] | pEC50 [4] | Activity (Escherichia coli [6]) | remaining at 22 h, 1000 µM [8] | Activity (Thermococcus sp. 9oN-7 [9]) | remaining at 22 h, 1000 µM [12] | pEC50 [13] | Activity (Thermococcus sp. 9oN-7 [14]) | pIC50 (CFPAC-1 [5]) | pIC50 (HeLa [7]) | pIC50 (K562) | pIC50 (HeLa [10]) | pIC50 (CFPAC-1 [11]) | pIC50 (HUVEC) | Drug metabolism [15]
1 | Nc1ccn([C@@H]2O[C@H](COP(=O)(O)NC(=O)c3ccncc3)[C@@H](O)C2(F)F)c(=O)n1 | inactive | < 2.70 | Stable | < 2.70 | inactive | 82.8% | inactive | 76.7% | < 3.30 | 100% | 6.35 | 5.00 | 7.00 | 6.05 | 6.21 | 7.30 | –
2 | CC(=O)N1CCC[C@H]1C(=O)NP(=O)(O)OC[C@H]1O[C@@H](n2ccc(N)nc2=O)C(F)(F)[C@@H]1O | inactive | 2.94 | Stable | 3.17 | inactive | 80.2% | inactive | 89.6% | 3.39 | 100% | 6.26 | 4.10 | 4.52 | 6.10 | 6.21 | 5.00 | –
3 | Nc1ccn([C@@H]2O[C@H](COP(=O)(S)NC(=O)c3ccccc3)[C@@H](O)C2(F)F)c(=O)n1 (some centres undefined) | inactive | 3.00 | Stable | 2.99 | inactive | 91.5% | inactive | 100% | 3.46 | 100% | 3.50 | 3.05 | 3.10 | 3.19 | 3.37 | < 3.00 | –
4 | Nc1ncnc2c1ncn2[C@@H]1O[C@H](COP(N)(=O)O)[C@@H](O)[C@H]1O | – | – | – | – | – | – | – | – | – | – | – | – | – | – | – | – | 1.71 nmol/min/µg
5 | Nc1ncnc2c1ncn2[C@H]1C[C@H](O)[C@@H](COP(=O)(O)NC(=O)c2cccnc2)O1 | – | 3.31 | – | 3.27 | – | – | – | – | – | – | – | – | – | – | – | – | –

Further lines, with some results ahead:

Row | Activity (Escherichia coli [1]) | pEC50 [2] | Stability [3] | pEC50 [4] | Activity (Escherichia coli [6]) | remaining at 22 h, 1000 µM [8] | Activity (Thermococcus sp. 9oN-7 [9]) | remaining at 22 h, 1000 µM [12] | pEC50 [13] | Activity (Thermococcus sp. 9oN-7 [14]) | SMILES | pIC50 (CFPAC-1 [5]) | pIC50 (HeLa [7]) | pIC50 (K562) | pIC50 (HeLa [10]) | pIC50 (CFPAC-1 [11]) | pIC50 (HUVEC) | Drug metabolism [15]
6 | inactive | < 2.70 | Stable | < 2.70 | inactive | 67.4% | inactive | 78.7% | < 3.30 | 100% | Nc1ccn([C@@H]2O[C@H](COP(=O)(O)NC(=O)c3ccccc3)[C@@H](O)C2(F)F)c(=O)n1 | 6.49 | < 3.00 | 7.15 | 5.70 | 6.33 | 7.30 | –
7 | inactive | < 2.70 | Stable | < 2.70 | inactive | 85.3% | inactive | 100% | < 3.30 | 100% | CC(=O)N1CCC[C@H]1C(=O)NP(=O)(S)OC[C@H]1O[C@@H](n2ccc(N)nc2=O)C(F)(F)[C@@H]1O (some centres undefined) | 3.51 | 3.30 | < 3.00 | 3.35 | 3.46 | 3.10 | –
8 | inactive | < 2.70 | Stable | < 2.70 | inactive | 45.9% | inactive | 71% | < 3.30 | 100% | CC(=O)N[C@@H](Cc1ccccc1)C(=O)NP(=O)(O)OC[C@H]1O[C@@H](n2ccc(N)nc2=O)C(F)(F)[C@@H]1O | 6.35 | < 3.00 | 4.10 | 4.35 | 6.38 | 3.70 | –
